Drawing on ChEMBL document CHEMBL1146238, “Prenylated xanthones from the root bark of Cudrania tricuspidata” (J Nat Prod, 2007), this text covers IC50 for eleven compounds.

Molecules are shown by their SMILES. Where only a bound is given, the exact number is not on record here.

The assay deals with T1, Amine oxidase [flavin-containing] A (Mus musculus, UniProt Q64133).
T1 sequence (Q64133 whole entry): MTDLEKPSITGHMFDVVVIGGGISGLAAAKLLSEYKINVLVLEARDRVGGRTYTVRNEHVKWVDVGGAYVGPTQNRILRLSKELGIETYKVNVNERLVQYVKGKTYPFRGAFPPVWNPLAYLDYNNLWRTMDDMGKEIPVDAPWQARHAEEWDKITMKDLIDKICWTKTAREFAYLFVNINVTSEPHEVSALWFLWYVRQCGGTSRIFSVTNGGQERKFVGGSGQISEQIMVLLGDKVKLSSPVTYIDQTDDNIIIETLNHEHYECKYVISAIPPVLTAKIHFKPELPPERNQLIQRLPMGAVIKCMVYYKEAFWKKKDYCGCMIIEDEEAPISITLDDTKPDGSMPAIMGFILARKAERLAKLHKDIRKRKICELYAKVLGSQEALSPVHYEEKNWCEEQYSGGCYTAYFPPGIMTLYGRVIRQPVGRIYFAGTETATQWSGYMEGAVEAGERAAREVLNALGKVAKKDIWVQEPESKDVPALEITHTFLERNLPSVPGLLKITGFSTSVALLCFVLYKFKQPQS
The assay is described as follows: Inhibition at monoamine oxidase in mouse brain. Type of assay: tissue-based. The essentials: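 Enzyme source: mouse brain mitochondrial fraction. Substrate kynuramine, with MAO converting it to 4-hydroxyquinoline. That product is read fluorometrically at excitation 315 nm and emission 380 nm. Compounds go in as DMSO solutions, with DMSO kept below 3%. Iproniazid serves as the positive control. Result reported as IC50.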
In the case of `CC(C)=CCc1c(O)cc2c(c1O)C(=O)C[C@@H](c1cc3c(cc1O)OC(C)(C)C=C3)O2` [CUDRAFLAVANONE A], the IC50 was found to be 89.7 µM.

As for `CC(C)=CC1Oc2cc(O)ccc2-c2oc3cc4c(c(O)c3c(=O)c21)C=CC(C)(C)O4` (stereo unspecified) [CUDRAFLAVONE A], the IC50 was over 150 µM. With `CC(C)=CCc1c(-c2ccc(O)cc2O)oc2cc3c(c(O)c2c1=O)C=CC(C)(C)O3` [CUDRAFLAVONE B], 80 µM corresponded to half-maximal inhibition (IC50). The value for `C=CC(C)(C)c1c(O)cc(O)c2c(=O)c3c(CC=C(C)C)c(O)c(O)cc3oc12` [CUDRATRICUSXANTHONE A] was 88.3 µM; that for `CC(C)=CCc1c(O)c(O)cc2oc3c4c(cc(O)c3c(=O)c12)OC(C)C4(C)C` (stereo unspecified) [CUDRATRICUSXANTHONE J] was over 150 µM. The value for `COc1c(CC=C(C)C)c(O)c2c(=O)c3cc(O)c(O)cc3oc2c1CC=C(C)C` [CUDRATRICUSXANTHONE K] was over 150 µM.

The compound `C=CC(C)(C)c1c(O)cc(O)c2c(=O)c3cc(O)c(O)cc3oc12` [CUDRATRICUSXANTHONE L] came in with an IC50 of over 150 µM. `C=CC(C)(C)c1c(O)cc(O)c2c(=O)c3c(CCC(C)(C)O)c(O)c(O)cc3oc12` [CUDRATRICUSXANTHONE M] had an IC50 of over 150 µM. Consider `C=CC(C)(C)c1c(O)cc(O)c2c(=O)c3c(CC=C(C)C)c(OC)c(O)cc3oc12` [CUDRAXANTHONE C], for which the 50% inhibitory concentration (IC50) was over 150 µM. The value for `C=CC(C)(C)c1c(O)cc2oc3c(CC=C(C)C)c(O)c(O)cc3c(=O)c2c1O` [CUDRAXANTHONE L] was over 150 µM.

On to `C=CC(C)(C)c1c(O)cc2oc3c4c(c(O)cc3c(=O)c2c1O)OC(C)(C)C=C4` [ISOCUDRAXANTHONE K], for which the IC50 is over 150 µM.
